Assay type in all cases: functional, cell-based
Assay [1] can be described thus: Cytotoxicity against human HL60 cells after 48 hrs by MTS assay. The settings on record: HL-60, 48 h. The essentials: (§1)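 Cells grown in RPMI 1640 with 10% FBS and penicillin/streptomycin at 37 °C under 5% CO2. Adherent lines were seeded at 1 × 10^4 cells/well and left to attach for 12 h. Compounds in DMSO were tested at 0.064, 0.32, 1.6, 8 and 40 μM, in triplicate, for 48 h, with cisplatin as positive control. MTS was then added and formazan dissolved in 20% SDS (12 h, room temperature). OD read at 490 nm; IC50 by Reed and Muench method.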
For orientation: Formazan colour is commonly taken as a measure of viable cells.

The next assay relates to A549. The assay can be described thus: Cytotoxicity against human A549 cells after 48 hrs by MTS assay. The settings on record: A549, 48 h. In outline:
as §1

The test system of a further assay is SMMC-7721. As to the kind of experiment: Cytotoxicity against human SMMC7721 cells after 48 hrs by MTS assay. Particulars: SMMC-7721, 48 h. In outline: as §1
Assay [2] in a line: Cytotoxicity against human BEAS2B cells after 48 hrs by MTS assay. The settings on record: BEAS-2B.
The subject of the next assay is MCF7. As to the kind of experiment: Cytotoxicity against human MCF7 cells after 48 hrs by MTS assay. Particulars: MCF7, 48 h. In outline:
as §1

A further assay concerns SW480. As to the kind of experiment: Cytotoxicity against human SW480 cells after 48 hrs by MTS assay. Particulars: SW480, 48 h. The essentials: as §1

Each structure is given as a SMILES string.

Take `CO[C@@H]1C=C([C@@H]2C[C@H]3O[C@@]34[C@@]2(C)C[C@H](O)[C@@H]2[C@@]3(C)C=CC(=O)C(C)(C)C3=C(O)C(=O)[C@]24C)[C@@H](OC)O1`: the IC50 in assay [1] is 3.6 µM; in the assay with A549, 3.7 µM; with SMMC-7721, 2.4 µM; in assay [2], 5 µM; in the assay with MCF7, 4.2 µM; with SW480, 3.5 µM.
For the compound `CC1(C)C(=O)C=C[C@@]2(C)C1=C(O)C(=O)[C@]1(C)[C@@H]2[C@@H](O)C[C@@]2(C)[C@H](C3=CC(=O)O[C@@H]3O)C[C@H]3O[C@]321`, the IC50 in assay [1] was 3.1 µM; with A549, 2.6 µM; in the assay on SMMC-7721, 2.2 µM; in assay [2], 9.4 µM; in the assay with MCF7, 3.9 µM; in the assay with SW480, 2.4 µM.

As usually defined, the IC50 is the concentration that gives 50% inhibition. A high value points to a need for much substance.

The record behind these values is ChEMBL document CHEMBL3351792, “Limonoids from the Leaves and Twigs of Walsura yunnanensis” (J Nat Prod, 2014).
